Compound activity from PubChem BioAssay.
FAK blocker: inhibitors of human focal adhesion kinase | biochemical FAK kinase activity assay | inhibition, %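 (tested at 7 µM)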 | 97,000 compounds, 0.84% hits; in the data active = inhibition above about 19%;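 note: 0% = DMSO and 100% = reference compound high control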
HIV Rev-RRE inh: disrupts HIV-1 Rev binding to RRE RNA; P05866; Rev peptide-RRE RNA binding, FRET; inhibition, % at 8 µM; 97,000 compounds, 0.79% hits; AID 704;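 active = inhibition above the screen-wide mean plus 3 SD, cut at about 35% in these data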;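 note: 0% = median DMSO wells and 100% = median Neomycin B control wells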
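Assay system: Rev peptide and RRE RNA, both fluorescently labelled; times: 5 min preincubation and 15 min binding, 25 °C; detection: FRET, ex 480 nm, em 540 and 671 nm; read-out basis: % inhibition from 671/540 nm acceptor-to-donor ratio, scaled between controls; benchmarks: DMSO low control, neomycin B high control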
Plk1 PBD FP: blocks phosphopeptide binding to human Plk1 polo box domain; P53350; Plk1 PBD phosphopeptide binding, fluorescence polarization; inhibition, %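 (tested at about 20 µM)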; 97,000 compounds, 0.13% hits; in the data active = inhibition above about 34%, passing the limit was not always enough
EphB4 ephrin blk: EphB4-ephrin-B2 interaction antagonism; P54760; EphB4 LBD / TNYL-RAW-Alexa532 peptide, fluorescence polarization; inhibition, % at 7 µM; 97,000 compounds, 0.15% hits;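 active = inhibition above the screen-wide mean inhibition plus 3 SD, cut at about 15% in these data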;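 note: 0% = DMSO wells and 100% = excess unlabeled TNYL-RAW peptide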
PLK1 inh: inhibitors of human PLK1 kinase. inhibition, % at 10 µM. AID 619. recombinant PLK1 kinase, TR-FRET peptide phosphorylation. P53350. 97,000 compounds, 0.53% hits;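 active = inhibition of 50% or more in the single-concentration screen; inactive = inhibition below 50%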;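 note: 0% = DMSO max control and 100% = H-89 dihydrochloride min control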
Cav32 inh: human Cav3.2 channel inhibition, primary screen; Cav3.2-expressing cells, Fluo-4 calcium fluorescence FDSS; hits give low values; B-score at 10 µM; 100,000 compounds, 4% hits;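 active = single-dose well whose peak fluorescence ratio is a statistical outlier from its plate by either plate-standardised score or position-corrected B-score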
* marks the source's active call; other numbers are inactive results; . = no result given; [ ] = remark or other dose. An excerpt weighted towards active compounds, which were near 5.3% of everything screened.

SMILES	FAK blocker	HIV Rev-RRE inh	Plk1 PBD FP	EphB4 ephrin blk	PLK1 inh	Cav32 inh
N#Cc1ccccc1Cn1cc(C(=O)c2ccco2)c2ccccc21	6	7	4	-4	-13	-6.1*
CN1CC[C@@H](c2ccc(F)cc2)[C@H](COc2ccc3c(c2)OCO3)C1	.	.	.	.	.	-1.7
CCCCCCn1c(O)c(C=NC2CCN(Cc3ccccc3)CC2)c(=O)[nH]c1=O	1	5	-15	-2	-35	-3.3*
Cc1ccc2c(c1)CC1(CN2C)C(=O)NC(=O)N(c2ccc(C)c(C)c2)C1=O (stereo not given)	-5	-1	-21	-4	-12	-3.5
CC/C(=C\C=C\[C@@H]1C=C[C@@H]2CCC[C@H]2[C@@H]1C(=O)c1ccc[nH]1)[C@@H]1O[C@@H]([C@@H](C)C(=O)O)CC[C@@H]1C	1	0	-2	-2	-8	-8.5*
CN(C)C1(c2nnnn2CCOC(=O)Nc2ccc(Cl)cc2)CCCCC1	-1	14	-21	5	-8	-3*
COc1ccccc1N1C(=O)NC(=O)C2(Cc3cc(C)ccc3N(C)C2)C1=O (stereo not given)	2	5	-29	6	-8	-0.42
COC(=O)C1=C(c2cc3ccccc3o2)C[C@@H]2CC[C@H]1N2C(=O)NCc1cccc2ccccc12	.	.	.	.	.	-3.6*
COc1ccc(C2=NCC(=O)N(CC(=O)NCc3ccco3)c3sc4c(c32)CCCC4)cc1	6	0	-11	-5	-13	-3.5
O=C(c1ccco1)c1cn(Cc2ccccc2Cl)c2ccccc12	2	21	2	-4	-47	-6*
CN1C(=O)C(=Cc2ccc(N3CCCCCC3)o2)C(=O)N(C)C1=S	16	124*[fluorescence artefact?]	-190	-3	-11	-7.1*
Cc1cccc(C2=NCC(=O)N(CC(=O)NCc3ccco3)c3sc4c(c32)CCCC4)c1	1	2	-7	-6	-8	-3.9*
CS(=O)(=O)c1ccc(C2=C(c3ccccc3)C(=O)OC2)cc1	.	.	.	.	.	0.43
COC(=O)C1=C(c2cccc(OC)c2OC)C[C@@H]2CC[C@H]1N2C(=O)N1CCCC1	.	.	.	.	.	1.1
CCC(C)(C)n1nnnc1CN1CCC(n2c(C)nc3cc(C(F)(F)F)ccc32)CC1	1	-4	-15	-1	-7	4*
CN1C(=O)C(=Cc2ccccc2Oc2ccc(Cl)c(F)c2)C(=O)N(C)C1=O	-3	9	-5	3	-6	-4.8*
Cc1ccc(N2C(=O)NC(=O)C3(Cc4ccccc4N4CCN(c5ccccc5)CC43)C2=O)cc1 (stereo not given)	-5	15	27	7	-10	-6.8*
O=c1[nH]c(CN2CC=C(c3ccccc3)CC2)nc2cc(C(F)(F)F)ccc12	5	45*	15	0	48	-0.75
c1ccc2c(c1)[nH]c1cnccc12	.	.	.	.	.	-0.076
Cc1cc(C=C2C(=O)N(C)C(=S)N(C)C2=O)c(C)n1C1CCCC1	4	19	-24	2	-6	-0.29
C=C(C)[C@@]12OC3(c4ccccc4)O[C@@H]1C1[C@@H]4O[C@]4(CO)[C@@H](O)[C@]4(O)C(=O)C(C)=C[C@H]4[C@@]1(O3)[C@H](C)[C@H]2OC(=O)/C=C/C=C/c1ccccc1 (stereo not given in full)	.	.	.	.	.	-4.4*
CCC(=O)c1cn(Cc2ccccc2C#N)c2ccccc12	3	3	8	-2	-6	-1.9
CSc1ccc(C(=O)C(C)(C)N2CCOCC2)cc1	-1	7	-5	2	-11	-2.4
CC(C)(O)[C@H]1O[C@H]2CC[C@@]3(C)[C@@](O)(CC[C@H]4Cc5c([nH]c6ccccc56)[C@@]43C)C2=CC1=O	.	.	.	.	.	-2.2
CCN(CCCl)Cc1ccccc1Br	.	.	.	.	.	-5.1*
CN(C)C1(c2nnnn2-c2ccc(Cl)cc2)CCCCC1	2	6	-14	2	-8	.
CCCS(=O)(=O)N1CCCC(C(=O)N2CCC3(CC2)OCCO3)C1 (stereo not given)	-2	4	6	-6	-9	0.78
Cc1c2ccncc2c(C)c2c1[nH]c1ccccc12	.	.	.	.	.	-4.4*
CC(C)C(=O)c1cn(Cc2ccc(C#N)cc2)c2ccccc12	1	9	-6	3	-5	-5.6*
COc1ccc(C(O)CNC(C)C)c(F)c1OC (stereo not given)	.	.	.	.	.	0.57
